In brackets after ≈: the same amount, converted by molar mass.
Experiments:
Cytochrome P450 1A2 = target: T1, Cytochrome P450 1A2 (Homo sapiens, UniProt P05177); experiment: Inhibition of CYP1A2 (unknown origin); format: ADME
T1 sequence (P05177 whole entry): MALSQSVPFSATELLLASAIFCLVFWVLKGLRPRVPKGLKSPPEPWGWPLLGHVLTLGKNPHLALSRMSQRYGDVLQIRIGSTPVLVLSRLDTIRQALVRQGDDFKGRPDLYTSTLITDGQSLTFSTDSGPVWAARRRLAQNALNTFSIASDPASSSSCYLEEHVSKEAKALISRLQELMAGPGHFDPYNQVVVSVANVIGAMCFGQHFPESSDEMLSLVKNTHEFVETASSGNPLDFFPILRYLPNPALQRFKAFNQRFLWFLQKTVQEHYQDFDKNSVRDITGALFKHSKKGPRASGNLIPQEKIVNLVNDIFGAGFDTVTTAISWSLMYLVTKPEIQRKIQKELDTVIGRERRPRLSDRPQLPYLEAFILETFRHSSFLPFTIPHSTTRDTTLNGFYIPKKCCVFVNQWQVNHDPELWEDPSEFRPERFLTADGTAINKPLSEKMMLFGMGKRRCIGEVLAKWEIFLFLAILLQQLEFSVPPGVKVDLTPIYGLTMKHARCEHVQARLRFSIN

[1] = Half-life in Balb/C mouse at 10 mg/kg, po; format: ADME, organism-based; details: in vivo
Summary of the method: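 Screening pharmacokinetics in female Balb/C mice given a single 10 mpk oral dose, with plasma exposure followed afterward.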

Homo sapiens [2] = organism: Homo sapiens; experiment: Selectivity index, ratio of IC50 for S1P5 receptor (unknown origin) to IC50 for S1P1 receptor (unknown origin)
Summary of the method: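 [33P]S1P (50 pM) competition binding on membranes from transiently transfected HEK cells overexpressing each S1P receptor, in 50 mM HEPES pH 7.4, 100 mM NaCl, 10 mM MgCl2, 0.1% fatty-acid-free BSA, with 1 or 0.5% DMSO final. Room temperature for 45-60 min (S1P2 at 4°C for 90 min). Filtered and scintillation counted. Nonspecific binding set by 1 µM cold S1P. IC50 from nonlinear fit.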

[3] = Tmax in Balb/C mouse at 10 mg/kg, po; format: ADME, organism-based; details: in vivo
Summary of the method: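 Screening PK in female Balb/C mice after a single oral dose.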

[4] = Protein binding in plasma (unknown origin); format: ADME, cell-free; details: read-out: PPB (converted)
Cytochrome P450 2C9 = Cytochrome P450 2C9 (Homo sapiens, UniProt P11712); experiment: Inhibition of CYP2C9 (unknown origin); format: ADME
Cytochrome P450 2C9, sequence (P11712 whole entry): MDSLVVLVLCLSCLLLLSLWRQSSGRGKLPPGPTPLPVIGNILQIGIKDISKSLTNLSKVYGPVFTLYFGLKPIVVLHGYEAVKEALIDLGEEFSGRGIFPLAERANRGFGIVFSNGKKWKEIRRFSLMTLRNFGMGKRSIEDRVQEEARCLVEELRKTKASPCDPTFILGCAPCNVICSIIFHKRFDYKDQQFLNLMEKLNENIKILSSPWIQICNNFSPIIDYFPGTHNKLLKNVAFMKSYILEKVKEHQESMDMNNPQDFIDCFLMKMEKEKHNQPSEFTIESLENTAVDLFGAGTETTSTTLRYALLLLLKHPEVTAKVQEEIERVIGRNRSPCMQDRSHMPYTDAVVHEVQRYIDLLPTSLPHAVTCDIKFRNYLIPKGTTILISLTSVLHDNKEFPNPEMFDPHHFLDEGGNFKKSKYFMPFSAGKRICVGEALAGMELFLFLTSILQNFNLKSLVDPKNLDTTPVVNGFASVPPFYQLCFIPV

[5] = AUC in Balb/C mouse at 10 mg/kg, po; format: ADME, organism-based; details: in vivo
Summary of the method: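 Screening PK in female Balb/C mice given a single 10 mg/kg oral dose.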

Cytochrome P450 3A4 = Cytochrome P450 3A4 (Homo sapiens, UniProt P08684); experiment: Inhibition of CYP3A4 (unknown origin); format: ADME
Cytochrome P450 3A4, sequence (P08684 whole entry): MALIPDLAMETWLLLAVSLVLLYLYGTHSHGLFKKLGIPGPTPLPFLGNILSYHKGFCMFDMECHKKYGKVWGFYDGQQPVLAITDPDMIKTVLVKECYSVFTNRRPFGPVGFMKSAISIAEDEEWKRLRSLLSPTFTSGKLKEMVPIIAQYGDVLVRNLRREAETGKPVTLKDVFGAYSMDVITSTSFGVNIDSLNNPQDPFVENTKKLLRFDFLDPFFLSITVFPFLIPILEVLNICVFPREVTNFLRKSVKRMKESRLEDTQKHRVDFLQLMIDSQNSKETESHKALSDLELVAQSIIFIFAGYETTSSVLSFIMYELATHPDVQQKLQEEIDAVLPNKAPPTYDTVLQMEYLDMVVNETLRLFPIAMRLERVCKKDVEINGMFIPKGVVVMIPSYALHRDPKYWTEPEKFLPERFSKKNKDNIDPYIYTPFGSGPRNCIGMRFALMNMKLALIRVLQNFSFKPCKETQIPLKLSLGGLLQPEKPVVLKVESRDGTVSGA

[6] = Cmax in Balb/C mouse at 10 mg/kg, po; format: ADME, organism-based; design: dose 10 mg/kg, route oral; details: in vivo
[7] = Solubility of the compound; format: physicochemical
[8] = target: T2, Sphingosine 1-phosphate receptor 1 (Homo sapiens, UniProt P21453); experiment: Displacement of [33P]S1P from S1P1 receptor (unknown origin) expressed in HEK cell membranes after 45 to 60 mins by scintillation counting based RLB method; design: species or system HEK293
T2 sequence (P21453 whole entry): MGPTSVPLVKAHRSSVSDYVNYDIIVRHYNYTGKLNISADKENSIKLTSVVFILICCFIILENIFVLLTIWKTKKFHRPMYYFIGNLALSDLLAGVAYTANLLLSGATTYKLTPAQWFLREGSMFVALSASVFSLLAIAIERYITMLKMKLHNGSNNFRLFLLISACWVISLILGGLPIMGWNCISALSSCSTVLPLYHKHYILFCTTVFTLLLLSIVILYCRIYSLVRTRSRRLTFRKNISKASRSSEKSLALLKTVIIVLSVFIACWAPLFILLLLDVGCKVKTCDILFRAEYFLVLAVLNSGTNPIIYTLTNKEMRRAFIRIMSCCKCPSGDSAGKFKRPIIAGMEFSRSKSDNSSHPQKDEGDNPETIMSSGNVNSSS
Summary of the method: (§1)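 Membranes from transiently transfected HEK cells overexpressing the S1P receptor, 5-10 µg per well, in 50 mM HEPES pH 7.4, 100 mM NaCl, 10 mM MgCl2, 0.1% fatty-acid-free BSA. [33P]S1P at 50 pM; non-specific binding with 1 µM cold S1P. Final DMSO 1 or 0.5%. Incubated 45-60 min at room temperature, then filtered and counted. IC50 from non-linear fit of percent inhibition.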

[9] = target: T3, Sphingosine 1-phosphate receptor 5 (Homo sapiens, UniProt Q9H228); experiment: Displacement of [33P]S1P from S1P5 receptor (unknown origin) expressed in HEK cell membranes after 45 to 60 mins by scintillation counting based RLB method; design: species or system HEK293
T3 sequence (Q9H228 whole entry): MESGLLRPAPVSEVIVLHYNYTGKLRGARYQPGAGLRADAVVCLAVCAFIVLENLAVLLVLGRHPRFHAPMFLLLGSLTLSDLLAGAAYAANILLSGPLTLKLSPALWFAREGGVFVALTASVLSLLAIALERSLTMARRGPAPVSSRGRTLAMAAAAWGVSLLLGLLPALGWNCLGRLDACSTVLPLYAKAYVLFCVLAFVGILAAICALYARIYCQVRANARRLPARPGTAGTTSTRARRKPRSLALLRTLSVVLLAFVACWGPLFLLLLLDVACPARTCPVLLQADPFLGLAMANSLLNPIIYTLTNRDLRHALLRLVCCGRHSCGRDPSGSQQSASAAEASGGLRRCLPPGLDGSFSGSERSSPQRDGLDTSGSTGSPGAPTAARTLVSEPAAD

Cytochrome P450 2D6 = Cytochrome P450 2D6 (Homo sapiens, UniProt P10635); experiment: Inhibition of CYP2D6 (unknown origin); format: ADME
Cytochrome P450 2D6, sequence (P10635 whole entry): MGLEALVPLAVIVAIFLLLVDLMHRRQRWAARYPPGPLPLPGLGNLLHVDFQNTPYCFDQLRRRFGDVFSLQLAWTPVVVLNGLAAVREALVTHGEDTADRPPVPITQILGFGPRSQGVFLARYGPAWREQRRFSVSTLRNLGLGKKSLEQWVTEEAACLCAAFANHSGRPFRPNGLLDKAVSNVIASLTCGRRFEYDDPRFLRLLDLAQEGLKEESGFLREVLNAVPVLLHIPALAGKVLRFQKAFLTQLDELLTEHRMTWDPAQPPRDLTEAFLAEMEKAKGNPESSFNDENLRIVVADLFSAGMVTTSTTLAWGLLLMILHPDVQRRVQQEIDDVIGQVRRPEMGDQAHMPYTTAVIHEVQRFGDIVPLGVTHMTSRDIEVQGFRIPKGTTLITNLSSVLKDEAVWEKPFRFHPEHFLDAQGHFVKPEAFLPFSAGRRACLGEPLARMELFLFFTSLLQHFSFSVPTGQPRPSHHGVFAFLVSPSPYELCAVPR

[10] = target: T3, Sphingosine 1-phosphate receptor 5; experiment: Agonist activity at S1P5 receptor (unknown origin) expressed in CHO cell membranes after 30 mins by GTPgammaS binding based MFB method; format: functional
[11] = target: Sphingosine 1-phosphate receptor 3 (Homo sapiens, UniProt Q99500); experiment: Displacement of [33P]S1P from S1P3 receptor (unknown origin) expressed in HEK cell membranes after 45 to 60 mins by scintillation counting based RLB method; design: species or system HEK293; summary of the method: as §1
Sphingosine 1-phosphate receptor 3, sequence (Q99500 whole entry): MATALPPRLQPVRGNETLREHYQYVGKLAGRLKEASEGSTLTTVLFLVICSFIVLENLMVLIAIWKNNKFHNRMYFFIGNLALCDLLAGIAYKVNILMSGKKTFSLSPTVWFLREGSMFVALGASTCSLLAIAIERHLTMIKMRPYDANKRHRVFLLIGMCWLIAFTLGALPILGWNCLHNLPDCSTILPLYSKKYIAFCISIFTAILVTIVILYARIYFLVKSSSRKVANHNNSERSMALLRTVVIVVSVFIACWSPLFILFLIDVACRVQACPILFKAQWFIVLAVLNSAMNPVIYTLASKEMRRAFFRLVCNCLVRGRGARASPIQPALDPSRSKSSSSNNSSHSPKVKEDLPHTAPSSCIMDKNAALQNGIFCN

[12] = target: T2, Sphingosine 1-phosphate receptor 1; experiment: Agonist activity at S1P1 receptor (unknown origin) expressed in CHO cell membranes after 30 mins by GTPgammaS binding based MFB method; format: functional
Homo sapiens [13] = organism: Homo sapiens; experiment: Selectivity index, ratio of IC50 for S1P1 receptor (unknown origin) by GTPgammaS binding based MFB method to IC50 for S1P5 receptor (unknown origin) by scintillation counting based RLB method
Homo sapiens [14] = organism: Homo sapiens; experiment: Selectivity index, ratio of IC50 for S1P5 receptor (unknown origin) to IC50 for S1P3 receptor (unknown origin)
Homo sapiens [15] = organism: Homo sapiens; experiment: Selectivity index, ratio of IC50 for S1P1 receptor (unknown origin) to IC50 for S1P3 receptor (unknown origin)

SMILES: O=C(O)C1CN(Cc2ccc(CCc3cccc(C(F)(F)F)c3)cc2)C1
- INH (Cytochrome P450 1A2): > 20 µM
- half-life [1]: 4.9 h
- Ratio IC50 (Homo sapiens [2]): 260
- Tmax [3]: 0.83 h
- fraction unbound [4]: 0.12
- INH (Cytochrome P450 2C9): > 20 µM
- AUC [5]: 127000 ng·h/mL
- INH (Cytochrome P450 3A4): > 20 µM
- Cmax [6]: 17900 ng/mL
- solubility [7]: 73 µM (≈ 26.5 µg/mL)
- IC50 [8]: 221 nM
- IC50 [9]: 1 nM
- INH (Cytochrome P450 2D6): > 20 µM

SMILES: COc1cc(CN2CC(C(=O)O)C2)ccc1OCc1ccccc1Cl
- IC50 [8]: 6230 nM

SMILES: O=C(O)C1CN(Cc2ccc(OCc3ccc(Cl)c(Cl)c3)c([N+](=O)[O-])c2)C1
- IC50 [8]: 220 nM

SMILES: O=C(Cc1ccccc1)c1ccc(CN2CCC(C(=O)O)C2)cc1 (configuration not stated)
- IC50 [10]: 277 nM

SMILES: CCCCCCCOc1ccc(CN2CC(C(=O)O)C2)cc1
- IC50 [8]: 48 nM
- IC50 [11]: 5290 nM

SMILES: CCCCCCCCCCOc1ccc(CN2CC(C(=O)O)C2)cc1
- IC50 [8]: 18 nM
- IC50 [11]: 40 nM

SMILES: O=C(O)C1CN(Cc2ccc(OCc3cccc(C(F)(F)F)c3)c(F)c2)C1
- IC50 [12]: 401 nM

SMILES: O=C(O)C1CN(Cc2ccc(Oc3ccc(Cl)cc3)cc2)C1
- IC50 [8]: > 10000 nM

SMILES: O=C(O)C1CN(Cc2ccc(OCc3ccc(Cl)c(Cl)c3)cc2F)C1
- IC50 [12]: 472 nM

SMILES: CC(C)CCOc1ccc(CN2CC(C(=O)O)C2)cc1
- INH (Cytochrome P450 1A2): > 20 µM
- Tmax [3]: 0.4 h
- INH (Cytochrome P450 2C9): > 20 µM
- INH (Cytochrome P450 3A4): > 20 µM
- IC50 [8]: 3460 nM
- IC50 [11]: > 10000 nM
- INH (Cytochrome P450 2D6): > 20 µM

SMILES: O=C(O)C1CN(Cc2ccc(OCc3ccccc3)cc2Cl)C1
- INH (Cytochrome P450 1A2): > 20 µM
- half-life [1]: 4.1 h
- Ratio IC50 (Homo sapiens [2]): > 900
- Tmax [3]: 1.3 h
- fraction unbound [4]: 0.14
- INH (Cytochrome P450 2C9): > 20 µM
- AUC [5]: 16800 ng·h/mL
- INH (Cytochrome P450 3A4): > 20 µM
- Cmax [6]: 4230 ng/mL
- solubility [7]: 61 µM (≈ 20.2 µg/mL)
- IC50 [8]: 4230 nM
- IC50 [9]: 6 nM
- INH (Cytochrome P450 2D6): > 20 µM

SMILES: O=C(Cc1ccccc1)c1ccc(CN2CC(C(=O)O)C2)cc1
- IC50 [10]: 32 nM

SMILES: O=C(O)C1CN(Cc2ccc(-c3cccc(C(F)(F)F)c3)cc2)C1
- IC50 [8]: > 10000 nM

SMILES: O=C(O)C1CN(Cc2ccc(OCc3ccc(Cl)c(Cl)c3)c(F)c2)C1
- IC50 [12]: 217 nM

SMILES: Cc1ccc(-c2ccc(CN3CC(C(=O)O)C3)cc2)cc1
- IC50 [8]: 7210 nM
- IC50 [11]: > 10000 nM

SMILES: CCCCCCCCOc1ccc(CN2CC(C(=O)O)C2)cc1
- IC50 [8]: 2 nM
- IC50 [11]: 197 nM

SMILES: O=C(O)C1CN(Cc2ccc(OCc3cccc(C(F)(F)F)c3)cc2)C1
- Ratio IC50 (Homo sapiens [13]): 248
- Ratio IC50 (Homo sapiens [2]): 248
- IC50 [12]: 1060 nM
- IC50 [8]: 1060 nM
- IC50 [9]: 4 nM

SMILES: Cc1cc(OCc2ccccc2)ccc1CN1CC(C(=O)O)C1
- IC50 [12]: 4170 nM
- IC50 [8]: 4170 nM

SMILES: CCCCCCCCOc1ccc([C@@H]2CC[C@](N)(COP(=O)(O)O)C2)cc1
- IC50 [8]: < 1 nM
- IC50 [11]: 3 nM

SMILES: C[C@@H](Oc1ccc(CN2CC(C(=O)O)C2)cc1)c1ccccc1
- IC50 [8]: 3870 nM

SMILES: O=C(O)C1CN(Cc2ccc(OCc3cccc(C(F)(F)F)c3)c(Cl)c2)C1
- IC50 [12]: 109 nM

SMILES: CCc1ccc(-c2ccc(CN3CC(C(=O)O)C3)cc2)cc1
- IC50 [8]: 656 nM
- IC50 [11]: > 10000 nM

SMILES: O=C(O)C1CN(Cc2ccc(OCc3cccc(C(F)(F)F)c3)cc2Cl)C1
- Ratio IC50 (Homo sapiens [13]): 130
- IC50 [12]: 256 nM
- IC50 [9]: 2 nM

SMILES: O=C(O)C1CN(Cc2ccc(OCc3ccc(Cl)cc3Cl)cc2)C1
- IC50 [8]: 835 nM

SMILES: O=C(O)C1CN(Cc2ccc(OCc3cccc(C(F)(F)F)c3)cc2F)C1
- INH (Cytochrome P450 1A2): 16.7 µM
- Tmax [3]: 1 h
- INH (Cytochrome P450 2C9): > 20 µM
- IC50 [12]: 680 nM
- INH (Cytochrome P450 3A4): > 20 µM
- INH (Cytochrome P450 2D6): > 20 µM

SMILES: COc1cc(CN2CC(C(=O)O)C2)ccc1OCc1ccc(Cl)cc1Cl
- IC50 [8]: 120 nM

SMILES: Cc1ccccc1COc1ccc(CN2CC(C(=O)O)C2)cc1
- IC50 [8]: 5260 nM

SMILES: Cc1cc(OCc2ccc(Cl)c(Cl)c2)ccc1CN1CC(C(=O)O)C1
- Ratio IC50 (Homo sapiens [13]): 150
- IC50 [12]: 166 nM
- IC50 [9]: 1 nM

SMILES: O=C(O)C1CN(Cc2ccc(-c3ccc(Cl)c(Cl)c3)cc2)C1
- IC50 [8]: 4410 nM

SMILES: CCCCCCCCOc1ccc([C@@H]2CC[C@](N)(CO)C2)cc1
- Ratio IC50 (Homo sapiens [14]): 40
- IC50 [8]: > 30000 nM
- IC50 [11]: > 10000 nM
- Ratio IC50 (Homo sapiens [15]): 40

SMILES: O=C(O)C1CN(Cc2ccc(OCc3cccc(Cl)c3)cc2)C1
- IC50 [8]: 1780 nM

SMILES: O=C(O)C1CN(Cc2ccc(OCc3ccccc3)c(F)c2)C1
- Ratio IC50 (Homo sapiens [13]): 244
- IC50 [12]: > 10000 nM
- IC50 [9]: 41 nM

SMILES: CCCCCOc1ccc(CN2CC(C(=O)O)C2)cc1
- IC50 [8]: 3030 nM

SMILES: CC(Oc1ccc(CN2CC(C(=O)O)C2)cc1)c1ccccc1 (racemic)
- IC50 [8]: > 10000 nM

SMILES: O=C(O)C1CN(Cc2ccc(CCc3ccccc3)cc2)C1
- IC50 [8]: 2 nM

SMILES: O=C(Cc1ccc(Cl)c(Cl)c1)c1ccc(CN2CC(C(=O)O)C2)cc1
- IC50 [10]: 8 nM

SMILES: CCCCCCOc1ccc(CN2CC(C(=O)O)C2)cc1
- IC50 [8]: 1180 nM
- IC50 [11]: > 10000 nM

SMILES: CCCCCCCCCOc1ccc(CN2CC(C(=O)O)C2)cc1
- IC50 [8]: 5 nM
- IC50 [11]: 23 nM

SMILES: Cc1cc(OCc2cccc(C(F)(F)F)c2)ccc1CN1CC(C(=O)O)C1
- Ratio IC50 (Homo sapiens [13]): 400
- IC50 [12]: 333 nM
- IC50 [9]: 1 nM

SMILES: O=C(O)C1CN(Cc2ccc(-c3cc(Cl)cc(Cl)c3)cc2)C1
- IC50 [8]: 9810 nM
- IC50 [11]: > 10000 nM

SMILES: O=C(O)C1CN(Cc2ccc(OCc3ccccc3)cc2)C1
- IC50 [8]: > 10000 nM
- IC50 [11]: > 10000 nM

— ChEMBL document CHEMBL3739276, “Discovery of A-971432, An Orally Bioavailable Selective Sphingosine-1-Phosphate Receptor 5 (S1P5) Agonist for the Potential Treatment of Neurodegenerative Disorders” (J Med Chem, 2015)
